Screens from PubChem.
Only some compounds are listed: those with a hit (about 4% of all), similar ones and a draw of the others.
Ecoli rRNA inh – inhibits bacterial ribosomal RNA function over humanized ribosomes; GFP signal change (wild-type ribosome), % (concentration not given with the values); AID 720706; 1.6% of 350,000 active; E. coli WT GFP vs humanized-ribosome RFP mutants, fluorescence, 24 h; active compounds read low; DMSO median 0, no signal -100;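 active means significant combined selectivity score with lowered wild-type GFP, culture density cut under 30%, mutant RFP and density less affected; inactive means any of these conditions unmet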
FGF22 binding – binders of recombinant human FGF22 by thermal shift. Q9HCT0. SYPRO orange fluorescence; percent of sucrose octasulfate shift, DMSO zero. activity (Tm shift, normalised), % at 9.99 µM. 1.5% of 340,000 active. AID 651658;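 active means mean Tm shift, scaled 0 neutral to 100 positive control, at about 1.3% or above, every replicate too, limit read from the data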
Target sequence (Q9HCT0 whole entry, looked up): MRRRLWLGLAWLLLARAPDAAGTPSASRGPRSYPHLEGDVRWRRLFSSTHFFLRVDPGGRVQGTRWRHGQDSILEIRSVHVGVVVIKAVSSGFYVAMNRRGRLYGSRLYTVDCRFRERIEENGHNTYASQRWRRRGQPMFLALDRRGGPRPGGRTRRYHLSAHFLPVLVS
E-sel inducer – E-selectin induction on HUVECs. P16581. HUVEC E-selectin immunofluorescence imaging; normalized: neutral wells 0, TNF-alpha wells 100. activation, % at 7.58 µM. 0.37% of 260,000 active. AID 686992;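 active means mean E-selectin-positive cell signal at least 10% of the positive control, reached in at least 60% of replicates, without over 20% cell loss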
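Test system – human umbilical vein endothelial cells (HUVEC), E-selectin induction · Input – 3,000 HUVEC seeded per well · Buffer or medium – EGM-2, gelatin · Compound dosing – single-point compound dose · Detection – immunofluorescence imaging · Measure – percent E-selectin-positive cells · Controls – TNF-alpha high, DMSO low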
FN deposit inh – fibronectin deposition inhibition | 0.086% of 350,000 active | AH1F fibroblasts, Alexa488-fibronectin deposition fluorescence, overnight | inhibition, % at 12.6 µM;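 active means mean inhibition across replicates of 30% or more, regardless of how many single replicates reach that level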;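 further: positive control wells lacked labelled fibronectin entirely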
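Test system: AH1F fibroblast monolayer depositing Alexa488-labelled fibronectin into matrix. Input: 10000 cells per well. Technique: fluorescence, ex 485 nm, em 525 nm. Buffer or medium: DMEM plus 2% serum, read in PBS. Timing: 1 h cell adhesion before compound, then overnight fibronectin incubation. Compound: single dose, pinned. Read-out basis: inhibition from reduced deposited-fibronectin fluorescence.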
Statin myotox sup – protects C2C12 myotubes from simvastatin toxicity; rescue of ATP level, % at 7.49 µM; ATP luminescence, 48 h; scaled: DMSO 0, geranylgeraniol control 100; AID 602340; 0.78% of 330,000 active;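 active means mean ATP rescue above about 67%, or every replicate alone reaching that limit, limit read from the data, passing the limit was not always enough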;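 further: myotubes were challenged with 10 µM simvastatin during compound exposure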
SIRT5 block – sirtuin-5 (human) deacylase inhibition | Q9NXA8 | Purified SirT5, succinyl-peptide AMC, trypsin-coupled fluorescence | inhibition, % at 15 µM | 1.1% of 330,000 active | AID 652115; in the data active means inhibition above about 15%
Target sequence (Q9NXA8 whole entry, looked up): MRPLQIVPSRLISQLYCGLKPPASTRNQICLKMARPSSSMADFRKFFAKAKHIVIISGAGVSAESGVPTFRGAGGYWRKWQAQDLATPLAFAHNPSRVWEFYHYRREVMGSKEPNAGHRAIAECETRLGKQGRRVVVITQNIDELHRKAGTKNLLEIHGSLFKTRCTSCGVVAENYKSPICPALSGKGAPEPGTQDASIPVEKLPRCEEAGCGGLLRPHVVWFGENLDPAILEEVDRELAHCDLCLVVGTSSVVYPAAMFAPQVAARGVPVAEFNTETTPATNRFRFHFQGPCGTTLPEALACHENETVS
* marks the source's active call; other numbers are inactive results; . = not tested or not shown.

SMILES	Ecoli rRNA inh	FGF22 binding	E-sel inducer	FN deposit inh	Statin myotox sup	SIRT5 block
CC(C)C(OC(=O)c1ccccc1)c1nccc2ccccc12 (configuration not stated)	-28*	0	.	5	8	-3
CCOC(=O)NNS(=O)(=O)c1cc(Br)ccc1Br	0	43*	-1	9	8	1
O=C(Nc1ccc(F)cc1)N1CC(=O)N2[C@H](C1)[C@H](c1ccc(C#Cc3ccc(F)cc3)cc1)[C@@H]2CO	-6	.	0	18	.	1
CCN1[C@@H]2c3ccc(-c4cccc(C(=O)N(C)C)c4)c(=O)n3C[C@@H]2[C@@H](CO)[C@@H]1C(=O)OC	2	-1	0	.	-14	12
CCn1c(=N)n(CC(=O)C(C)(C)C)c2ccccc21	-23*	0	.	.	-32	-7
COc1cccc(NC(=O)CN(C)C(=O)c2cccc(S(=O)(=O)N3CCN(c4ccccc4)CC3)c2)c1	-29*	0	.	0	12	2
CCCNC(=O)C[C@@H]1CC[C@@H]2[C@H](COC[C@@H](O)CN2C(=O)C2CCOCC2)O1	5	.	0	3	-24	16*
CCCCOC(=O)C[N+](C)(C)CCOC1CC2CCC1(C)C2(C)C (configuration not stated)	-54	0	.	-17	-133	-1
COc1ccc(CN2CCN(C(=O)c3ccccc3C(=O)c3ccccc3)CC2)cc1F	-18	44*	0	2	12	.
O=C(C[C@@H]1CC[C@@H]2[C@H](COC[C@@H](O)CN2C(=O)Nc2ccc(F)cc2)O1)NCCc1ccccc1	-2	0	0	0	29	-1
O=C(C[C@@H]1C[C@H]2c3cc(NC(=O)Nc4ccc(C(F)(F)F)cc4)ccc3O[C@H]2[C@H](CO)O1)NCc1ccc2c(c1)OCO2	-7	0	0	-14	6	27*
O=C(Nc1ccc(N2CCN(C(=O)c3ccco3)CC2)cc1)c1ccccc1	0	0	0	-9	-3	19*
CCS(=O)(=O)N1CC2(C1)CN(S(=O)(=O)c1cn(C)cn1)[C@@H](CO)c1[nH]c3cc(OC)ccc3c12	5	0	0	3	.	30*
CCCN1[C@H](C(=O)N[C@H](C)c2ccccc2)[C@@H](CO)[C@@H]2Cn3c(cccc3=O)[C@@H]21	-2	.	0	.	.	3
Cc1ccc(N(C(C)C(=O)NCc2ccncc2)S(C)(=O)=O)cc1C (configuration not stated)	10	43*	.	-10	0	-4
COc1ccc(C(=O)N/C(=C\c2cn(C)c3ccccc23)C(=O)OCCN(C)C)cc1	-2	28*	0	-2	.	3
CC(C)CC#Cc1cnc2c(c1)C(=O)N([C@H](C)CO)C[C@H](C)[C@H](CN(C)S(=O)(=O)c1cn(C)cn1)O2	-1	0	0	-14	9	-8
Cc1ccc(S(=O)(=O)N(C)C[C@@H]2Oc3c(NC(=O)Nc4ccccc4)cccc3C(=O)N([C@@H](C)CO)C[C@@H]2C)cc1	-3	0	0	.	-9	-1
CCOP(=O)(OCC)c1nc(-c2cccc3ccccc23)oc1NCCc1ccc(OC)cc1	9	0	0	10	92*	-40
COc1ccc2nc(NC(=O)CCn3cccc3)sc2c1	.	.	.	.	-4	.
CCOc1ccc2[nH]c3c(NCCC(C)C)ncnc3c2c1	-59	0	.	0	-53	-22
C[C@@H]1CN([C@@H](C)CO)C(=O)c2cc(NC(=O)Cn3cnnn3)ccc2O[C@H]1CN(C)Cc1ccc(Cl)c(Cl)c1	-5	0	.	.	9	-2
CC(C)c1cn(CC[C@H]2CC[C@@H](NS(=O)(=O)c3ccccc3)[C@@H](CO)O2)nn1	-2	0	2	.	1	0
C[C@@H]1CCCCO[C@@H](CN(C)S(=O)(=O)c2cn(C)cn2)[C@@H](C)CN([C@H](C)CO)C(=O)c2cc(NS(=O)(=O)c3cccs3)ccc2O1	-1	0	0	.	-50	-6
Cc1noc(C)c1NC(=O)Nc1ccc2c(c1)C(=O)N([C@H](C)CO)C[C@H](C)[C@H](CN(C)C(=O)c1ccccc1)OCCCC[C@H](C)O2	0	-1	1	.	.	-3
SMILES	Ecoli rRNA inh	FGF22 binding	E-sel inducer	FN deposit inh	Statin myotox sup	SIRT5 block
N#Cc1c(SCC(N)=O)nc2c(c1-c1ccncc1)CCCC2	-1	0	0	8	.	0
CCN(C(=O)Cn1ccc(C(F)(F)F)n1)c1c(N)n(Cc2ccccc2)c(=O)[nH]c1=O	9	0	110*	-5	0	-2
COc1cccc(S(=O)(=O)Nc2ccc3c(c2)[C@H]2C[C@H](CC(=O)N4CCCCC4)O[C@H](CO)[C@H]2O3)c1	-7	0	0	.	-1	0
O=C(CSc1nnc(-c2ccco2)n1Cc1ccccc1)c1ccccc1	.	.	.	.	41	.
O=C(C[C@H]1CC[C@H]2[C@@H](COC[C@H](O)CN2C(=O)C2CCOCC2)O1)NCc1ccncc1	12	0	0	-8	-11	-2
CCCN1C(=O)C(O)(CC(=O)c2ccc3c(c2)OCCO3)c2ccccc21 (configuration not stated)	.	.	.	.	3	.
O=C(O)C[C@H]1C=C[C@H](NC(=O)c2ccccc2F)[C@H](CO)O1	3	.	0	1	-5	.
CO[C@H]1CN(C)C(=O)c2cc(NC(=O)C3CCOCC3)ccc2OC[C@H](C)N(Cc2cccnc2)C[C@@H]1C	2	0	0	1	-10	1
O=C(CSc1ccc(Cl)cc1)NCc1ccncc1	5	43*	.	2	17	-2
C[C@@H]1CN([C@H](C)CO)C(=O)c2cccc(NS(C)(=O)=O)c2O[C@@H]1CN(C)Cc1ccc(Oc2ccccc2)cc1	-1	0	41*	.	-2	0
O=C(NCCN1CCCCC1)[C@H]1N[C@H]2c3ccc(-c4ccc(F)cc4)c(=O)n3C[C@H]2[C@@H]1CO	5	0	0	.	-13	-15
Cc1nc2cc(C(=O)N3CCc4ccccc43)ccc2n1-c1ccc(F)c(F)c1	-53	0	0	9	1	16*
CSc1ccc2c(c1)C(N1CCN(C)CC1)Cc1ccc(F)cc1S2 (configuration not stated)	-48*	0	0	7	0	-5
COc1cc(C(=O)N2CCc3ccccc32)ccc1OCc1c(C)noc1C	-5	0	.	6	-3	-2
O=C(Cc1ccccc1[N+](=O)[O-])NCc1ccco1	9	44*	.	7	.	1
O=C(CCN1CCCCC1)NCC[C@H]1CC[C@H](NC(=O)Nc2ccc(Cl)cc2)[C@H](CO)O1	2	0	1	1	-2	6
O=C(NC1c2ccccc2-c2ccccc21)c1ccco1	.	.	.	.	120*	.
CO[C@H]1CN(C)C(=O)c2ccc(NC(C)=O)cc2OC[C@H](C)N(C(=O)c2ccccc2)C[C@@H]1C	2	0	0	3	13	1
